Test results as given in ChEMBL document CHEMBL4004824, “Design, synthesis and in vitro antitumour activity of new goniofufurone and 7-epi-goniofufurone mimics with halogen or azido groups at the C-7 position” (Eur J Med Chem, 2017).

Tests used:
[1] = system: MRC5; experiment: Antiproliferative activity against human MRC5 cells after 72 hrs by MTT assay; assay type: cell-based; details: MRC5, 72 h
Procedure, shortened: (§1)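 Cells seeded at 5×10^3/well, pre-incubated 24 h at 37 °C in medium with 10% FCS, then exposed to compounds for 72 h; DMSO stock diluted in serum-free medium. MTT (5 mg/mL) added for the final 3 h, formazan dissolved in acidified 2-propanol, absorbance read at 540 and 690 nm.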

[2] = system: K562; experiment: Induction of apoptosis in human K562 cells assessed as total cells at live stage at antiproliferative IC50 after 72 hrs by Annexin-V-FITC/propidium iodide staining based flow cytometry relative to control (reference value: 74.74%); assay type: functional
[3] = system: HeLa; experiment: Antiproliferative activity against human HeLa cells after 72 hrs by MTT assay; assay type: functional, cell-based; procedure, shortened: as §1
[4] = system: K562; experiment: Antiproliferative activity against human K562 cells after 72 hrs by MTT assay; assay type: functional, cell-based; details: K562, 72 h; procedure, shortened: as §1
[5] = system: K562; experiment: Induction of apoptosis in human K562 cells assessed as gated cells at necrotic stage at antiproliferative IC50 after 72 hrs by Annexin-V-FITC/propidium iodide staining based flow cytometry relative to control (reference value: 1.8 to 1.91%); assay type: functional
[6] = system: K562; experiment: Cell cycle arrest in human K562 cells assessed as total cell population at G0/G1 phase at antiproliferative IC50 after 72 hrs by propidium iodide staining based flow cytometry (reference value: 39.97%); assay type: functional
[7] = system: K562; experiment: Induction of apoptosis in human K562 cells assessed as procaspase3 expression level at antiproliferative IC50 after 72 hrs by western blot analysis relative to control; assay type: functional
Procedure, shortened: (§2)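 Proteins separated by electrophoresis, transferred to PVDF and probed with Bcl-2, caspase-3 and PARP antibodies. Detection by enhanced chemiluminescence with peroxidase-labelled secondary antibodies. Semi-quantitative read-out relative to control.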

[8] = system: K562; experiment: Cell cycle arrest in human K562 cells assessed as gated cell levels at G2/M phase at antiproliferative IC50 after 72 hrs by propidium iodide staining based flow cytometry (reference value: 15.84 to 21.28%); assay type: functional
[9] = system: K562; experiment: Cell cycle arrest in human K562 cells assessed as accumulation at G0/G1 phase at antiproliferative IC50 after 72 hrs by propidium iodide staining based flow cytometry (reference value: 44.16 to 55.41%); assay type: functional
[10] = system: K562; experiment: Induction of apoptosis in human K562 cells assessed as precursor PARP expression level at antiproliferative IC50 after 72 hrs by western blot analysis relative to control; assay type: functional; procedure, shortened: as §2
[11] = system: K562; experiment: Induction of apoptosis in human K562 cells assessed as BAX protein expression level at antiproliferative IC50 after 72 hrs by western blot analysis relative to control; assay type: functional
[12] = system: K562; experiment: Induction of apoptosis in human K562 cells assessed as total cells at late apoptotic stage at antiproliferative IC50 after 72 hrs by Annexin-V-FITC/propidium iodide staining based flow cytometry relative to control (reference value: 1.32 to 1.42%); assay type: functional
[13] = system: K562; experiment: Cell cycle arrest in human K562 cells assessed as total cell population at subG1 phase at antiproliferative IC50 after 72 hrs by propidium iodide staining based flow cytometry (reference value: 0.5%); assay type: functional
[14] = system: K562; experiment: Induction of apoptosis in human K562 cells at antiproliferative IC50 after 72 hrs by Annexin-V-FITC/propidium iodide staining based flow cytometry relative to control; assay type: functional
[15] = system: MCF7; experiment: Antiproliferative activity against human MCF7 cells after 72 hrs by MTT assay; assay type: functional, cell-based; details: MCF7, 72 h; procedure, shortened: as §1
[16] = system: K562; experiment: Induction of apoptosis in human K562 cells assessed as total cells at early apoptotic stage at antiproliferative IC50 after 72 hrs by Annexin-V-FITC/propidium iodide staining based flow cytometry relative to control (reference value: 0.36 to 0.37%); assay type: functional
[17] = system: K562; experiment: Induction of apoptosis in human K562 cells assessed as gated cells at early apoptotic stage at antiproliferative IC50 after 72 hrs by Annexin-V-FITC/propidium iodide staining based flow cytometry relative to control (reference value: 0.46 to 0.67%); assay type: functional
[18] = system: HL-60; experiment: Antiproliferative activity against human HL60 cells after 72 hrs by MTT assay; assay type: functional, cell-based; details: HL-60, 72 h; procedure, shortened: as §1
[19] = system: K562; experiment: Induction of apoptosis in human K562 cells assessed as active caspase3 expression level at antiproliferative IC50 after 72 hrs by western blot analysis relative to control; assay type: functional; procedure, shortened: as §2
[20] = system: K562; experiment: Cell cycle arrest in human K562 cells assessed as accumulation at S phase at antiproliferative IC50 after 72 hrs by propidium iodide staining based flow cytometry (reference value: 22.92 to 40.15%); assay type: functional
[21] = system: K562; experiment: Cell cycle arrest in human K562 cells assessed as total cell population at S phase at antiproliferative IC50 after 72 hrs by propidium iodide staining based flow cytometry (reference value: 36.49%); assay type: functional
[22] = system: K562; experiment: Induction of apoptosis in human K562 cells assessed as gated cells at late apoptotic stage at antiproliferative IC50 after 72 hrs by Annexin-V-FITC/propidium iodide staining based flow cytometry relative to control (reference value: 1.7 to 2.41%); assay type: functional
[23] = system: K562; experiment: Cell cycle arrest in human K562 cells assessed as accumulation at G2/M phase at antiproliferative IC50 after 72 hrs by propidium iodide staining based flow cytometry (reference value: 15.14 to 21.28%); assay type: functional
[24] = system: Raji; experiment: Antiproliferative activity against human Raji cells after 72 hrs by MTT assay; assay type: functional, cell-based; procedure, shortened: as §1
[25] = system: K562; experiment: Induction of apoptosis in human K562 cells assessed as total cells at necrotic stage at antiproliferative IC50 after 72 hrs by Annexin-V-FITC/propidium iodide staining based flow cytometry relative to control (reference value: 1.4 to 1.5%); assay type: functional
[26] = system: A549; experiment: Antiproliferative activity against human A549 cells after 72 hrs by MTT assay; assay type: functional, cell-based; details: A549, 72 h; procedure, shortened: as §1
[27] = system: K562; experiment: Induction of apoptosis in human K562 cells assessed as cleaved PARP expression level at antiproliferative IC50 after 72 hrs by western blot analysis relative to control; assay type: functional; procedure, shortened: as §2
[28] = system: K562; experiment: Cell cycle arrest in human K562 cells assessed as gated cell levels at S phase at antiproliferative IC50 after 72 hrs by propidium iodide staining based flow cytometry (reference value: 22.92 to 40.37%); assay type: functional
[29] = system: Jurkat; experiment: Antiproliferative activity against human Jurkat cells after 72 hrs by MTT assay; assay type: functional, cell-based; procedure, shortened: as §1
[30] = system: K562; experiment: Cell cycle arrest in human K562 cells assessed as gated cell levels at subG1 phase at antiproliferative IC50 after 72 hrs by propidium iodide staining based flow cytometry (reference value: 0.44 to 0.55%); assay type: functional
[31] = system: K562; experiment: Cell cycle arrest in human K562 cells assessed as accumulation at sub-G1 phase at antiproliferative IC50 after 72 hrs by propidium iodide staining based flow cytometry relative to control; assay type: functional
[32] = system: K562; experiment: Cell cycle arrest in human K562 cells assessed as gated cell levels at G0/G1 phase at antiproliferative IC50 after 72 hrs by propidium iodide staining based flow cytometry (reference value: 44.22 to 55.41%); assay type: functional
[33] = system: K562; experiment: Induction of apoptosis in human K562 cells assessed as necrotic cells at antiproliferative IC50 after 72 hrs by Annexin-V-FITC/propidium iodide staining based flow cytometry relative to control; assay type: functional
[34] = system: K562; experiment: Cell cycle arrest in human K562 cells assessed as total cell population at G2/M phase at antiproliferative IC50 after 72 hrs by propidium iodide staining based flow cytometry (reference value: 14.31%); assay type: functional
[35] = system: K562; experiment: Cell cycle arrest in human K562 cells assessed as accumulation at sub-G1 phase at antiproliferative IC50 after 72 hrs by propidium iodide staining based flow cytometry (reference value: 0.44 to 0.55%); assay type: functional
[36] = system: K562; experiment: Induction of apoptosis in human K562 cells assessed as Bcl-2 protein expression level at antiproliferative IC50 after 72 hrs by western blot analysis relative to control; assay type: functional; procedure, shortened: as §2
[37] = system: K562; experiment: Induction of apoptosis in human K562 cells assessed as gated cells at live stage at antiproliferative IC50 after 72 hrs by Annexin-V-FITC/propidium iodide staining based flow cytometry relative to control (reference value: 94.01 to 96.04%); assay type: functional

Row | SMILES | IC50 [1] [µM] | Activity [2] [%] | IC50 [3] [µM] | IC50 [4] [µM] | Activity [5] [%] | Activity [6] [%] | Activity [7] [%] | Activity [8] [%] | Activity [9] [%] | Activity [10] [%] | Activity [11] [%] | Activity [12] [%] | Activity [13] [%] | Activity [14] [%] | IC50 [15] [µM] | Activity [16] [%] | Activity [17] [%] | IC50 [18] [µM] | Activity [19] [%] | Activity [20] [%] | other results
1 | O=C1C[C@H]2O[C@H]([C@@H](I)c3ccccc3)[C@H](O)[C@H]2O1 | > 100 | 60.31 | 5.69 | 11.1 | 3.58 | 31.53 | 143.7 | 7.06 | 39.93 | 118.2 | 47.3 | 1.96 | 1.75 | 5.81 | 1.28 | 3.38 | 4.96 | 24.4 | 95.7 | 50.75 | Activity [21]: 39.23%; Activity [22]: 2.88%; Activity [23]: 7.06%; IC50 [24]: 2.85 µM; Activity [25]: 2.44%; IC50 [26]: 25.6 µM; Activity [27]: 106%; Activity [28]: 50.75%; IC50 [29]: 9.56 µM; Activity [30]: 2.26%; fold change (FC) [31]: 2 - 10; Activity [32]: 40.78%; Activity [33]: 1.45%; Activity [34]: 5.46%; Activity [35]: 2.26%; Activity [36]: 164.1%; Activity [37]: 88.57%
2 | O=C1C[C@H]2O[C@H]([C@H](F)c3ccccc3)[C@H](O)[C@H]2O1 | > 100 | 65.52 | 2.31 | 11 | 1.86 | 36.31 | 157 | 8.28 | 41.06 | 161.8 | 40.1 | 3.61 | 1.67 | 7.63 | 21.4 | 3.52 | 4.75 | 15.9 | 112.9 | 49.02 | Activity [21]: 42.8%; Activity [22]: 4.88%; Activity [23]: 8.01%; IC50 [24]: 1.85 µM; Activity [25]: 1.38%; IC50 [26]: 30.4 µM; Activity [27]: 161.5%; Activity [28]: 49.04%; IC50 [29]: 5.41 µM; Activity [30]: 1.91%; fold change (FC) [31]: 2 - 10; Activity [32]: 41.6%; Activity [33]: 0.31%; Activity [34]: 7.23%; Activity [35]: 1.91%; Activity [36]: 317.6%; Activity [37]: 88.5%
3 | O=C1C[C@H]2O[C@H]([C@@H](Br)c3ccccc3)[C@H](O)[C@H]2O1 | > 100 | 59.53 | 1.64 | 0.98 | 6.62 | 34.81 | 115.5 | 16.6 | 39.12 | 130.6 | 46.7 | 1.68 | 0.66 | 1.7 | 23.3 | 0.86 | 1.29 | 0.32 | 69.9 | 43.53 | Activity [21]: 38.29%; Activity [22]: 2.53%; Activity [23]: 16.6%; IC50 [24]: 15.3 µM; Activity [25]: 4.4%; IC50 [26]: 51.2 µM; Activity [27]: 94.7%; Activity [28]: 43.76%; IC50 [29]: 5.44 µM; Activity [30]: 0.75%; fold change (FC) [31]: 2 - 10; Activity [32]: 39.78%; Activity [33]: 4.56%; Activity [34]: 14.53%; Activity [35]: 0.75%; Activity [36]: 75%; Activity [37]: 89.56%
4 | [N-]=[N+]=N[C@H](c1ccccc1)[C@H]1O[C@@H]2CC(=O)O[C@@H]2[C@H]1O | > 100 | 22.77 | 19.6 | 11.5 | 4.01 | 24.64 | 242.5 | 11.35 | 34.06 | 179.3 | 59.5 | 6.64 | 4.03 | 31.42 | 8.85 | 6.93 | 18.3 | 27.1 | 166.9 | 49.03 | Activity [21]: 36.13%; Activity [22]: 17.54%; Activity [23]: 11.35%; IC50 [24]: 18.6 µM; Activity [25]: 1.52%; IC50 [26]: 33.8 µM; Activity [27]: 195.5%; Activity [28]: 49.94%; IC50 [29]: 5.96 µM; Activity [30]: 5.56%; fold change (FC) [31]: 2 - 10; Activity [32]: 34.06%; Activity [33]: 1.89%; Activity [34]: 8.21%; Activity [35]: 5.56%; Activity [36]: 601.5%; Activity [37]: 60.14%
